Most compounds without a hit are left out; they make up all but 3.8% or so of the library.
KCNK9 inh: KCNK9 potassium channel inhibitors, primary screen, HEK293 cells, thallium flux; FluxOR thallium flux fluorescence; stronger effect = lower value; B-score at 10 µM; 1.2% of 310,000 active; Potassium channel subfamily K member 9 (Homo sapiens), Q9NPC2;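 active means ratio B-score over 3 SD below the library mean, with starting fluorescence within 5 SD of its mean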;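 further: negative B-score means less thallium flux so channel inhibition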
Target sequence (Q9NPC2 whole entry, looked up): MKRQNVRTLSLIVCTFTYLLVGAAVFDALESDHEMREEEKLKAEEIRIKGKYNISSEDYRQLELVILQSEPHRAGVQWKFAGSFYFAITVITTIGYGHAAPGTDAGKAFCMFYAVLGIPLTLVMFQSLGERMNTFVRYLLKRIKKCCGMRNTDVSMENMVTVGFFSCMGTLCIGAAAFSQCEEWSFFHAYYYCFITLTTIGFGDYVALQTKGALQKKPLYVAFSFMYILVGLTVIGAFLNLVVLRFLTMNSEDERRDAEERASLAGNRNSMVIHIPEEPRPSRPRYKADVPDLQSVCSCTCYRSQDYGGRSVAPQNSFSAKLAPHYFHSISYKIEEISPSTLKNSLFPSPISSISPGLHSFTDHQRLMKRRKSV
KCNQ1 pot: potentiators or activators of KCNQ1 channel, primary screen, cell-based, thallium flux, high-throughput; Potassium voltage-gated channel subfamily KQT member 1 (Homo sapiens), P51787; CHO-K1 KCNQ1, thallium flux FluxOR fluorescence; stronger effect = higher value; B-score at 10 µM; 0.35% of 310,000 active; AID 2648, 2010;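 active means fluorescence ratio B-score, a plate-corrected score, at least three library SD, with initial intensity B-score within 5 SD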
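Test system: CHO-K1 cells stably expressing KCNQ1 / Medium: assay buffer / Also added: depolarizing K+/Tl+ stimulus, K2SO4 and Tl2SO4 each 12.5 mM in 5x stock / Incubation: 90 min dye loading and 20 min compound exposure, both at room temperature / Signal: thallium influx via FluxOR fluorescence, kinetic imaging / Evaluation: B score of baseline-normalized fluorescence ratio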
KCNK3 block: human KCNK3 channel inhibitors, primary screen, CHO cells, FluxOR thallium flux, B-score | Potassium channel subfamily K member 3 (Homo sapiens), O14649 | FluxOR fluorescence; stronger effect = lower value | B-score at 10 µM | 0.84% of 340,000 active | AID 602410, 2012;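 active means B-score under library mean minus 4 SD, starting fluorescence ratio at most library mean plus 5 SD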;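 further: more negative B-score means stronger inhibition of thallium flux through KCNK3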
Target sequence (O14649 whole entry, looked up): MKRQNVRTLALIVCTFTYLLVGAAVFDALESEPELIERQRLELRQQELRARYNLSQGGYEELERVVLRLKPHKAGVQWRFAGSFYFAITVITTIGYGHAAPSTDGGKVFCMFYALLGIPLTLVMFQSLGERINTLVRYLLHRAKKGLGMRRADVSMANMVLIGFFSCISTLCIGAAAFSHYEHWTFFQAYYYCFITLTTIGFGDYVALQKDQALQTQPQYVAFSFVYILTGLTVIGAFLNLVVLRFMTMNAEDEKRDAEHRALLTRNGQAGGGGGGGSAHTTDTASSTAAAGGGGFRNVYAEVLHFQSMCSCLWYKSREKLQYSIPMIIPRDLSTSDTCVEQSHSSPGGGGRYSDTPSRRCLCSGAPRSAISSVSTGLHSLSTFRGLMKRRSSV
KCNQ1 block: inhibitors of human KCNQ1 channel, primary screen, cell-based, thallium flux, high-throughput; B-score at 10 µM; Potassium voltage-gated channel subfamily KQT member 1 (Homo sapiens), P51787; 1.3% of 310,000 active; AID 2642, 2010; CHO-K1 KCNQ1, FluxOR thallium flux fluorescence; stronger effect = higher value;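 active means compounds whose thallium flux B-score, printed positive for inhibition, exceeds three library SD while starting fluorescence stays within three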;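 further: channel opened by potassium depolarization with thallium stimulus after 20 min compound exposure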
Kir21 inh: inhibitors of mouse Kir2.1 inward-rectifier potassium channel | Inward rectifier potassium channel 2 (Mus musculus), P35561 | HEK293-Kir2.1, FluxOR thallium flux fluorescence; stronger effect = lower value | B-score at 10 µM | 0.85% of 310,000 active;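 active means fluorescence ratio B-score at or below minus 3 SD of library scores, with starting-brightness B-score within 2 SD, cut at about -4.2 in these data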;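 further: channel flux triggered by added potassium and thallium sulfate stimulus; B-score of peak minus minimum fluorescence over baseline after thallium stimulus; more negative B-score means stronger Kir2.1 block with less thallium influx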
hERG protect: hERG rescue from dofetilide block, primary screen, cell-based, CHO-hERG, FluxOR thallium flux, dofetilide IC70; Voltage-gated inwardly rectifying potassium channel KCNH2 (Homo sapiens), Q12809; dofetilide IC70 present; activation (rescue from dofetilide block), less the hit threshold, % at 10 µM; 0.51% of 310,000 active; AID 1511, 2009;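 active means activation above the mean of controls blocked by dofetilide plus 5 SD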;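 further: thallium influx through hERG after potassium depolarization seen as dye fluorescence rise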
KCNQ1 inh valid: KCNQ1 potassium channel inhibitors, confirmation, cell-based, Tl flux, duplicate; AID 588353, 2011; KCNQ1 cell line, FluxOR thallium flux fluorescence; shares compounds with KCNQ1 block; 93% of 1,600 active; inhibition, % at 10 µM;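 active means primary screen active, with duplicate mean exceeding buffer control mean plus 3 SD of buffer wells, cut at about 28% in these data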;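 further: 0% = buffer control ratio and 100% = XE991 inhibitor control ratio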
CHO KCNQ1 ctr: thallium flux effects in parental CHO cells, counter-screen for KCNQ1 inhibitor project, cell-based, Tl flux | shares compounds with KCNQ1 block | parental CHO-K1, FluxOR thallium flux fluorescence ratio; stronger effect = lower value; zero means no signal rise above baseline | fluorescence ratio (Tl flux) at 10 µM | 21% of 1,600 active;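 active means mean of duplicate thallium-flux fluorescence ratios in parental host cells more than 5 SD below the buffer control mean, cut at about 0.38 in these data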;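 further: ratio is peak minus minimum fluorescence divided by baseline fluorescence; actives read low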
KCNQ1 ephys val: KCNQ1 channel inhibitors, confirmation, orthogonal assay, cell-based, automated electrophysiology. shares compounds with KCNQ1 block. KCNQ1-CHO cells, automated patch clamp current. calls only at 10 µM. 20% of 490 active. AID 624120, 2012;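 active means KCNQ1 current drop exceeding 3 SD of negative control wells, seen in both duplicate runs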;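 further: steady state current during a 2 s step from -80 to +40 mV; negative values mean current inhibition and positive values mean potentiation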
KCNQ2 spec: KCNQ2 channel inhibition, selectivity assay for KCNQ1 inhibitor project, cell-based | shares compounds with KCNQ1 block | KCNQ2 cells, FluxOR thallium flux fluorescence | inhibition, % at 10 µM | 71% of 1,600 active | AID 651746, 2012;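 active means mean percent inhibition of the KCNQ2 thallium signal more than 5 SD above the buffer-only control wells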;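 further: KCNQ2 expressed in CHO cells; 0% = buffer control wells and 100% = XE-991 inhibitor control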
KCNQ1-KCNE1 inh: KCNQ1/KCNE1 channel inhibition, selectivity assay for KCNQ1 inhibitor project, CHO-K1 cells, thallium flux, FluxOR. 77% of 1,600 active. FluxOR thallium flux fluorescence. shares compounds with KCNQ1 block. AID 652147, 2013. inhibition, % at 10 µM;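 active means mean percent inhibition of duplicate wells above the buffer-only control mean plus 3 SD of those controls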;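 further: 0% = buffer only wells and 100% = XE-991 inhibitor control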
KCNK9 inh conf: KCNK9 potassium channel inhibitors, confirmation, HEK293 cells, thallium flux, duplicate. shares compounds with KCNK9 inh. FluxOR thallium flux fluorescence. inhibition, % at 10 µM. 43% of 4,900 active. AID 492992, 2010;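 active means thallium signal inhibited by more than 5 SD of the compound-free buffer control wells, on both duplicate plates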;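 further: 0% = assay buffer control wells without compound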
Kir2-1 spec: mouse Kir2.1 channel inhibition, confirmation, selectivity assay for KCNK9 modulator project, cell-based, HEK293, thallium flux. shares compounds with KCNK9 inh. Kir2.1 cells, FluxOR thallium flux fluorescence. inhibition, % at 10 µM. 4% of 4,900 active;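 active means thallium signal drop more than 5 SD beyond the mean of the no-compound control wells, seen in both duplicate plates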;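 further: signal is fluorescence rise after thallium addition divided by baseline fluorescence; plate controls were assay buffer only for no effect and full block by chlorpromazine control for full effect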
KCNK9 uninduced: thallium flux in non-induced HEK293 cells, confirmation, counter-screen for KCNK9 inhibitor project, cell-based, second counter screen, non-induced KCNK9-HEK293 | shares compounds with KCNK9 inh | FluxOR thallium flux | inhibition, % at 10 µM | 40% of 4,900 active | AID 492997, 2010;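 active means thallium signal drop beyond 5 SD of the untreated control mean, on both duplicate plates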;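 further: plate controls were buffer only IC0 wells for no effect and SID17386958 at its maximal inhibitory level for full effect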
KCNK3 inh conf: retest of human KCNK3 channel inhibitors, confirmation, CHO cells, FluxOR thallium flux, triplicate; 99% of 2,400 active; ratio percent of control, % at 10 µM; FluxOR fluorescence; 0% buffer, 100% carvedilol maximal block; shares compounds with KCNK3 block;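 active means ratio percent of control, averaged over triplicates, above buffer control mean plus 5 SD, cut at about 64% in these data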;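 further: ratio is the fluorescence rise from min to max over baseline after thallium stimulus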
KCNK3 noninduced: thallium flux inhibition in non-induced cells, primary screen, counter-screen for KCNK3 inhibitor project, cell-based, non-induced KCNK3 line, FluxOR thallium, triplicate. shares compounds with KCNK3 block. 40% of 2,400 active. non-induced KCNK3 parental cells; stronger effect = lower value. thallium flux ratio (lower = more inhibition) at 10 µM;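 active means thallium flux ratio, averaged over three wells, more than 5 SD below the buffer control mean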;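 further: host cells are CHO cells without KCNK3 induction; ratio is peak minus trough fluorescence over baseline then normalized to buffer controls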
An asterisk follows results filed as active; i = inactive; / = not tested or not shown; + = active, no number.

SMILES	KCNK9 inh	KCNQ1 pot	KCNK3 block	KCNQ1 block	Kir21 inh	hERG protect	KCNQ1 inh valid	CHO KCNQ1 ctr	KCNQ1 ephys val	KCNQ2 spec	KCNQ1-KCNE1 inh	KCNK3 inh conf	KCNK3 noninduced	others
O=C(O)CN1C(=O)/C(=C\c2cc(Br)ccc2OCc2ccc(Cl)cc2)SC1=S	i	i	i	i	0.28	-1	/	/	/	/	/	/	/
Cn1c(COc2ccccc2)nnc1SCCC(=O)Nc1ccccc1	i	i	i	i	0.18	-1	/	/	/	/	/	/	/
Cc1cccc2nc(CSc3ccc(Cl)cc3)cn12	i	i	i	i	-0.66	-7	/	/	/	/	/	/	/
Cc1csc(NC(=O)c2c(O)c3c(n(CC(C)C)c2=O)CCCC3)n1	-14*	i	-9.8*	10*	0.03	-2	104*	0.48	i	108%*	90%*	/	/	KCNK9 inh conf=55%*;Kir2-1 spec=i;KCNK9 uninduced=35%*
Cc1cc(C)c(C#N)c(SCSCc2ccccc2)n1	i	i	-9.7*	6*	-0.67	-18	86*	0.38*	/	110%*	125%*	107*	i
COc1ccc(NC(=O)c2sc3nc(C)nc(N4CCN(c5ccccn5)CC4)c3c2C)cc1Cl	i	i	-12*	9*	0.54	-13	98*	0.44	i	88%*	105%*	118*	0.15*
CN(CC(=O)Nc1ccccc1-c1ccccc1)Cc1ccccc1Cl	-16*	i	-9.6*	8*	0.47	-6	76*	0.38	/	98%*	122%*	120*	0.13*	KCNK9 inh conf=63%*;Kir2-1 spec=55%*;KCNK9 uninduced=46%*
Cc1ccc(S(=O)(=O)N(Cc2ccccc2)C(C)C)cc1	i	i	i	i	-0.07	-14	/	/	/	/	/	/	/
COc1ccc(C(=O)c2sc3nc(C)cc(-c4cccs4)c3c2N)cc1	i	i	i	6*	0.77	-23	195*	0.26*	/	i	i	/	/
CCN(c1ccccc1)c1nc(C#N)nc(N(CC)c2ccccc2)n1	i	i	-11*	7*	-2.1	-10	106*	0.37*	/	112%*	80%*	102*	i	KCNK9 inh conf=i;Kir2-1 spec=i;KCNK9 uninduced=i
c1ccc(-c2nnsc2-c2ccccc2)cc1	i	i	i	i	-3.3	-8	/	/	/	/	/	/	/
COc1ccc(N2CCN(c3ncnc4scc(-c5ccccc5)c34)CC2)cc1	-12*	i	-11*	6*	-0.01	-9	93*	0.38	i	106%*	108%*	117*	i	KCNK9 inh conf=28%*;Kir2-1 spec=i;KCNK9 uninduced=i
CC(C(=O)NCc1ccc(F)cc1)c1ccc([N+](=O)[O-])cc1 (stereo unspecified)	i	i	i	i	-0.53	-5	/	/	/	/	/	/	/
O=C(O)c1cccc(NC2=C(Cl)C(=O)c3ccccc3C2=O)c1	i	i	-8.7*	16*	-7.3*	-29	155*	0.28*	/	119%*	+	126*	0.12*
CCn1c(=S)ccc2ccc(OC)cc21	i	i	i	i	0.74	-3	/	/	/	/	/	/	/
CC(C)=CCc1c(O)cc2oc3c(CC=C(C)C)c(O)c(O)c(CC=C(C)C)c3c(=O)c2c1O	-13*	i	-9.2*	16*	0.12	-34	150*	0.35*	/	124%*	+	146*	0.11*	KCNK9 inh conf=62%*;Kir2-1 spec=i;KCNK9 uninduced=34%*
CN(CC(=O)Nc1cccc(S(=O)(=O)N2CCOCC2)c1)CC(=O)Nc1ccc(Cl)c(C(F)(F)F)c1	i	i	-11*	8*	-0.39	-27	118*	0.43	i	93%*	54%*	120*	0.14*
CC(C)(C)n1nnnc1C(c1ccncc1)N(Cc1ccccc1)Cc1ccco1 (stereo unspecified)	i	i	i	i	-1.5	-13	/	/	/	/	/	/	/
Cc1ccc(-n2c(-c3ccccc3)c[n+]3c2CCc2ccccc2-3)c(C)c1	-13*	i	-9.9*	15*	-8.2*	-27	98*	0.38*	/	95%*	34%*	/	/	KCNK9 inh conf=46%*;Kir2-1 spec=64%*;KCNK9 uninduced=36%*
COc1ccc(S(=O)(=O)N2CCN(c3cccc(C)c3C)CC2)cc1	i	i	i	9*	1.4	-9	+	0.35*	/	i	i	/	/	KCNK9 inh conf=i;Kir2-1 spec=i;KCNK9 uninduced=i

From PubChem
